Test [1] has as its system Stenotrophomonas maltophilia. The test is described as follows: Induction of beta-lactamase L1 expression in Stenotrophomonas maltophilia K279a at 5 to 20 mg/L after 2 hrs […]. The class given is functional, organism-based. The method, boiled down:
(§1)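 Cells at OD600 0.4 grown 2 h with inducer at the stated concentration. Nitrocefin-hydrolysing activity measured in cell extracts, total first, then L2 alone after adding EDTA to 100 μM (inhibits L1). L1 = total − L2. Specific activity divided by that of an identically treated uninduced culture gives fold induction. Mean of three experiments.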

In test [2] the test system is Stenotrophomonas maltophilia. The test is described as follows: Induction of beta-lactamase L2 expression in Stenotrophomonas maltophilia K279a at 5 to 20 mg/L after 2 hrs […]. The class given is functional, organism-based. The method, boiled down: as §1
Test [3] relates to Stenotrophomonas maltophilia. The test is described as follows: Antimicrobial activity against Stenotrophomonas maltophilia K279a expressing beta-lactamase L1 and L2 by agar dilution method. The class given is functional. The method, boiled down:
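MICs by BSAC standard agar dilution on Mueller-Hinton agar against wild-type K279a and its ampR frameshift derivative.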
Background: In agar dilution, organisms are placed on agar that contains the substance at set levels.

The subject of test [4] is Stenotrophomonas maltophilia. Put plainly: Antimicrobial activity against Stenotrophomonas maltophilia K279a harboring -121 frameshift mutation in ampR gene by agar dilution method. Format: functional. In outline: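 MICs by BSAC standard agar dilution on Mueller-Hinton agar against S. maltophilia K279a carrying a frameshift-disrupted ampR (ampRFS); values in mg/liter.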

Test [5] concerns Stenotrophomonas maltophilia. The test is described as follows: Induction of beta-lactamase L1 expression in Stenotrophomonas maltophilia M1 mutant assessed as L1 activity at 10 mg/L after 2 hrs by […] method. The class given is functional. In outline:
(§2)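 Nutrient broth cultures were grown to OD600 0.4, then exposed to 10 mg/liter imipenem as inducer for 2 h. Uninduced cultures were grown to OD600 0.6. Total nitrocefin-hydrolysing specific activity of cell extracts was read spectrophotometrically, then reassayed after adding EDTA to 100 μM to inhibit L1. Values are percent L1 or L2 of total activity, as means of three experiments.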

In test [6] the test system is Stenotrophomonas maltophilia. Put plainly: Induction of beta-lactamase L2 expression in Stenotrophomonas maltophilia M1 mutant assessed as L2 activity at 10 mg/L after 2 hrs by […] method. The class given is functional. The method, boiled down:
as §2

Test [7] relates to Stenotrophomonas maltophilia. The test is described as follows: Induction of beta-lactamase L1 expression in Stenotrophomonas maltophilia M2 mutant assessed as L1 activity at 10 mg/L after 2 hrs by […] method. Format: functional. In outline:
as §2

Test [8] relates to Stenotrophomonas maltophilia. The test is described as follows: Induction of beta-lactamase L2 expression in Stenotrophomonas maltophilia M2 mutant assessed as L2 activity at 10 mg/L after 2 hrs by […] method. Format: functional. In outline: as §2
Test [9] has as its system Stenotrophomonas maltophilia. The test is described as follows: Induction of beta-lactamase L1 expression in Stenotrophomonas maltophilia K279a at 0.1 to 0.8 mg/L after 2 hrs […]. Format: functional, organism-based. The method, boiled down:
as §1

Test [10] deals with Stenotrophomonas maltophilia. Put plainly: Induction of beta-lactamase L2 expression in Stenotrophomonas maltophilia K279a at 0.1 to 0.8 mg/L after 2 hrs […]. The class given is functional, organism-based. In outline:
as §1

Drawing on ChEMBL document CHEMBL1255287, “Induction of L1 and L2 beta-lactamase production in Stenotrophomonas maltophilia is dependent on an AmpR-type regulator” (2008), this text covers Activity and MIC for 7 compounds.

In brackets after ≈: the same amount, converted by molar mass. Activity calls are given as the source filed them. No cut-off for these calls is given here.

Consider `CO[C@@]1(NC(=O)Cc2cccs2)C(=O)N2C(C(=O)O)=C(COC(N)=O)CS[C@@H]21`, for which the result in test [1] and in test [2] was Active.
Usually MIC stands for the least concentration at which growth counts as inhibited. Take `CC1(C)S[C@@H]2[C@H](NC(=O)[C@H](N)c3ccccc3)C(=O)N2[C@H]1C(=O)O` [AMPICILLIN]: the MIC was 2050 mg/L (≈ 5860 µM) in [3] and 8 mg/L in [4].
For `CO/N=C(\C(=O)N[C@@H]1C(=O)N2C(C(=O)O)=C(COC(C)=O)CS[C@H]12)c1csc(N)n1` [CEFOTAXIME] the same measures were 1020 mg/L (≈ 2250 µM) and under 4 mg/L.
On to `CC(C)(O/N=C(\C(=O)N[C@@H]1C(=O)N2C(C(=O)[O-])=C(C[n+]3ccccc3)CS[C@H]12)c1csc(N)n1)C(=O)O` [CEFTAZIDIME], for which the MIC in [3] is 128 mg/L (≈ 234 µM); in test [4] it was under 4 mg/L.
In the case of `C[C@@H](O)[C@H]1C(=O)N2C(C(=O)O)=C(SCCNC=N)C[C@H]12` [IMIPENEM ANHYDROUS], the figures for the minimal inhibitory concentration (MIC) in test [3] and in test [4] were 64 mg/L (≈ 214 µM) and under 4 mg/L, respectively. Also, the Activity in [5] is given as 66%; in [6], 34%; in test [7], 61%; in test [8], 39%. The outcome in test [9] and in test [10] was Active.
Regarding `C[C@@H](O)[C@H]1C(=O)N2C(C(=O)O)=C(S[C@@H]3CN[C@H](C(=O)N(C)C)C3)[C@H](C)[C@H]12` [MEROPENEM], the minimal inhibitory concentration (MIC) in test [3] was 64 mg/L (≈ 167 µM); in [4], under 4 mg/L.
For `CCN1CCN(C(=O)N[C@@H](C(=O)N[C@@H]2C(=O)N3[C@@H]2SC(C)(C)[C@@H]3C(=O)O)c2ccccc2)C(=O)C1=O` [PIPERACILLIN] the same measures were 2050 mg/L (≈ 3960 µM) and 32 mg/L.
